Measured values: ChEMBL document CHEMBL1121617, “Antihypertensive ureidopiperidines” (1980)

Experiments:
Rattus norvegicus [1] = assay: The percent fall in systolic blood pressure at 1.5 / 4 hr after peroral administration of 50 mg/kg in DOCA/saline hypertensive rats at 24 hr; Non significant; type: functional, organism-based; parameters: dose 50 mg/kg; settings: Artery, at 50 mg/kg
Rattus norvegicus [2] = assay: The percent fall in systolic blood pressure at 1.5 / 4 h after peroral administration of 50 mg/kg in DOCA/saline hypertensive rats at 2 hr; type: functional, Artery; settings: route oral
Rattus norvegicus [3] = assay: Percent fall in systolic blood pressure at 1.5 / 4 hr after peroral administration of 50 mg/kg in DOCA/saline hypertensive rats at 6 h; Non significant; type: functional, organism-based; parameters: dose 50 mg/kg; settings: Artery, at 50 mg/kg
Rattus norvegicus [4] = assay: Starting systolic blood pressure at dose of 50 mg/kg in rat; type: functional, Artery
Method in brief: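 Mean systolic blood pressure before dosing for each group of four DOCA/saline hypertensive rats given 50 mg/kg orally. It indicates how far hypertension was established.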

Rattus norvegicus [5] = assay: The percent fall in systolic blood pressure at 1.5 / 4 hr after peroral administration of 50 mg/kg in DOCA/saline hypertensive rats at 2 hr; Non significant; type: functional, organism-based; parameters: dose 50 mg/kg; settings: Artery, at 50 mg/kg

Row | SMILES | Fall (Rattus norvegicus [1]) | Fall (Rattus norvegicus [2]) [%] | Fall (Rattus norvegicus [3]) | SP (Rattus norvegicus [4]) [mmHg] | Fall (Rattus norvegicus [5]) | SP (Rattus norvegicus [4]; 50 mg/kg) [mmHg]
1 | O=C(NC(=O)c1cccs1)NC1CCN(CCCC(=O)c2ccccc2)CC1 | Not significant | 30 | Not significant | 190 |  | 
2 | CC(=O)Nc1ccc(OCC(O)CN2CCC(NC(=O)NC(=O)c3ccccc3)CC2)cc1 (stereo not drawn) | Not significant |  | Not significant | 179 | Not significant | 
3 | O=C(NC(=O)c1ccccc1)NC1CCN(CC(O)C2COc3ccccc3O2)CC1 (stereo in doubt; 29) [listing 1 of 2 here] |  |  |  |  |  | 178
4 | O=C(NC(=O)c1ccccc1)NC1CCN(CC(O)C2COc3ccccc3O2)CC1 (stereo in doubt; 28) [listing 1 of 2 here] |  |  |  |  |  | 174
5 | OC(CN1CCC(/N=C(\S)Nc2ccccc2)CC1)C1COc2ccccc2O1 (stereo not drawn) | Not significant | 26 | Not significant | 182 |  | 
6 | O=C(Nc1ccccc1)NC1CCN(CC(O)C2COc3ccccc3O2)CC1 (stereo in doubt; 31) [listing 1 of 2 here] | Not significant |  | Not significant |  |  | 
7 | O=C(NC(=O)c1ccccc1)NC1CCN(CC(=O)c2ccccc2)CC1 | Not significant | -23 | Not significant | 166 |  | 
8 | O=C(NC1CCCCC1)NC1CCN(CCc2c[nH]c3ccccc23)CC1 | Not significant | 15 | Not significant | 176 |  | 
9 | O=C(NC1CCCCC1)NC1CCN(CC(O)C2COc3ccccc3O2)CC1 (stereo not drawn) | Not significant | 26 | Not significant | 172 |  | 
10 | O=C(NC(=O)c1ccccc1)NC1CCN(CCCC(=O)c2c[nH]c3ccccc23)CC1 | Not significant | 16 | Not significant | 187 |  | 
11 | O=C(Nc1ccccc1)NC1CCN(CC(O)C2COc3ccccc3O2)CC1 (stereo in doubt; 31) [listing 2 of 2 here] |  | 35 |  |  |  | 171
12 | COc1ccc(NC(=O)NC2CCN(CC(O)C3COc4ccccc4O3)CC2)cc1 (stereo not drawn) | Not significant | 17 | Not significant | 190 |  | 
13 | O=C(NC(=O)c1ccc(F)cc1)NC1CCN(CC(O)C2COc3ccccc3O2)CC1 (stereo not drawn) | Not significant | 17 | Not significant | 183 |  | 
14 | O=C(NC(=O)c1ccccc1)NC1CCN(CC(O)C2COc3ccccc3O2)CC1 (stereo in doubt; 29) [listing 2 of 2 here] | Not significant |  | Not significant |  | Not significant | 
15 | CN(C(=O)NC(=O)c1ccccc1)C1CCN(CCc2c[nH]c3ccccc23)CC1 | Not significant | 40 | Not significant | 186 |  | 
16 | COc1ccccc1OCC(O)CN1CCC(NC(=O)NC(=O)c2ccccc2)CC1 (stereo not drawn) | Not significant | 17 | Not significant | 189 |  | 
17 | O=C(Nc1ccccc1)NC1CCN(CC(O)C2COc3ccccc3O2)CC1 (stereo in doubt; 30) [listing 1 of 2 here] |  |  |  |  |  | 182
18 | O=C(NC(=O)c1ccccc1)NC1CCN(CC(O)c2ccccc2)CC1 (stereo not drawn) | Not significant | 21 | Not significant | 182 |  | 
19 | O=C(NC(=O)c1ccccc1)NC1CCN(CC(O)C2COc3ccccc3O2)CC1 (stereo in doubt; 28) [listing 2 of 2 here] | Not significant |  | Not significant |  | Not significant | 
20 | O=C(Nc1ccccc1)NC1CCN(CC(O)C2COc3ccccc3O2)CC1 (stereo in doubt; 30) [listing 2 of 2 here] | Not significant |  | Not significant |  | Not significant | 
21 | N/C(S)=N/C1CCN(CCc2c[nH]c3ccccc23)CC1 | Not significant | 20 | Not significant | 189 |  | 
